Assay results of several laboratories.
Protocols differ between the studies behind these lines.
Cell line: A549
Observed: cell growth or viability

CCN(CC)CCNC(=O)c1c(C)[nH]c(/C=C2\C(=O)Nc3ccc(F)cc32)c1C — IC50: 3.06 µM
CC(=O)O[C@H]1C(=O)[C@@]2(C)[C@H]([C@H](OC(=O)c3ccccc3)[C@]3(O)C[C@H](OC(=O)[C@H](O)[C@@H](NC(=O)c4ccccc4)c4ccccc4)C(C)=C1C3(C)C)[C@]1(OC(C)=O)CO[C@@H]1C[C@@H]2O — IC50 (SRB): 0.03 µM
COc1ccccc1CNCC(O)COc1cccc2[nH]c3ccccc3c12 (stereo not shown) — IC50 (CCK-8; 72 h): 13.9 µM
O=C(N/N=C/c1cccn1CCCN1CCCC1)Nc1cc2c(Nc3ccc(F)c(Cl)c3)ncnc2cc1O[C@H]1CCOC1 — IC50 (MTT; 72 h): 4.36 µM
COc1ccnc(COc2ccc(NC(=O)Nc3ccc(F)cc3)cc2)c1OC — IC50 (MTT; 72 h): 23.3 µM
COc1ccccc1NCCCNCC(O)COc1cccc2[nH]c3ccccc3c12 (stereo not shown) — IC50 (CCK-8; 72 h): 10.8 µM
C=CC1=C(C)c2cc3[nH]c(cc4nc(cc5[nH]c(cc1n2)c(C)c5CCC(=O)O)C(CCC(=O)O)=C4C)c(C)c3C=C — IC50 (4 h, dark): > 100 µM
COC(=O)/C=C1\S/C(=N\C(=O)c2ccc3ccccc3c2)N(C2CCCCC2)C1=O — IC50 (48 h): 13.4 µM
COc1cc(N(C)CCN(C)C)c(NC(=O)C=C(C)C)cc1Nc1nc(Nc2cnn(C)c2)c2sccc2n1 — IC50 (MTT): 1.56 µM
CCN(CC)CCNC(=O)c1c(C)[nH]c(/C=C2\C(=O)Nc3ccc(F)cc32)c1C — IC50 (72 h): 4.56 µM
COCCCOc1ccnc(COc2ccc(NC(=O)Nc3ccc(OC)cc3)cc2)c1C — IC50 (MTT; 72 h): 11.4 µM
NNc1nc(Nc2ccccc2)nc(Nc2ccc(Br)cc2)n1 — IC50 (SRB; 72 h): > 30 µM
NNC(=O)c1ccncc1 — IC50 (MTT; 72 h): > 450 µM
Nc1ccc(Cl)c[n+]1[Pt-2]([Cl])([Cl])[n+]1cc(Cl)ccc1N — IC50 (MTT; 24 h): 8.6 µM
C=CC(=O)Nc1cc(Nc2nc(N3CCc4sccc4C3)c3cccnc3n2)c(OC)cc1N1CCOCC1 — IC50 (MTT): > 50 µM
CCn1c(-c2nnc(NC(=O)c3cc4c([nH]c5ccccc54)c(-c4cc(OC)c(OC)c(OC)c4)n3)s2)cc2ccccc21 — IC50 (MTT; 72 h): 10.9 µM
O=C(NC(=S)Nc1ccccc1)c1ccc2ccccc2c1 — IC50 (48 h): 6.86 µM
Cc1ccc(NC(=O)NNC(=O)c2ccc(Nc3nccc(-c4cccnc4)n3)cc2)cc1 — IC50 (MTT; 24 h): 8.38 µM
CS(=O)(=O)c1ccc(-n2cc(/C=N/N=c3\[nH]c(-c4ccc([N+](=O)[O-])cc4)cs3)c(-c3ccc(Br)cc3)n2)cc1 — IC50 (MTT; 48 h): 68.7 µM
CCC(=O)Nc1cc(Nc2nc(N3CCc4sccc4C3)c3cccnc3n2)c(OC)cc1N1CCN(CCO)CC1 — IC50 (MTT): > 50 µM
O=C(N/N=C/c1cccn1CCN1CCOCC1)Nc1cc2c(Nc3ccc(F)c(Cl)c3)ncnc2cc1O[C@H]1CCOC1 — IC50 (MTT; 72 h): 1.32 µM
COCCCOC(=O)[C@]1(C)CC[C@]2(C)CC[C@]3(C)C4=CC=C5C(=CC(=O)C(O)=C5C)[C@]4(C)CC[C@@]3(C)[C@@H]2C1 — IC50 (MTT; 48 h): 3.22 µM
